Assay [1] has as its target T1, bsNOS (Bacillus subtilis, UniProt O34453).
T1 sequence (O34453 1-363): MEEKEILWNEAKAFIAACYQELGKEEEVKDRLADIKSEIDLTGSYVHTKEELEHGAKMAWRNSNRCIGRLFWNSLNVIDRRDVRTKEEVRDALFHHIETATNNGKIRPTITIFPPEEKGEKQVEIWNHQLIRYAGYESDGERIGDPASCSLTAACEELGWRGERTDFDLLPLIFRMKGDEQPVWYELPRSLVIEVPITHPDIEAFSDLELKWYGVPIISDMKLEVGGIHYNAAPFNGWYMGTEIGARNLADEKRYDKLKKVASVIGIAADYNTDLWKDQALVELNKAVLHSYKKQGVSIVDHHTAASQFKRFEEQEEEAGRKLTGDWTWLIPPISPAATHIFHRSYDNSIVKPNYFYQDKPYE
Nature of the assay: Imidazole displacement assay, spectral binding constant.

The test system of assay [2] is B. subtilis. Nature of the assay: Effect of acriflavine and NOS inhibitors on B. subtilis survival. The assay is classed as cell-based, Bacillus subtilis. Put shortly: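 WT (ATCC 23857) and Δnos B. subtilis grown separately to OD600 ≈ 1.0, diluted to OD600 0.6 in LB, then brought up in M9 minimal medium with or without test compound (500 μM final) and/or acriflavine (800 μM final). Treated 30 min at 30 °C, serially diluted in M9, plated on LB agar + 0.5% glucose, 37 °C overnight. CFU counted; % survival relative to untreated cells; ≥3 replicates, mean ± SEM, Student's t test.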

The target of assay [3] is rat nNOS (Rattus norvegicus, UniProt P29476). As to the kind of experiment: Ki with mammalian NOS isoforms: nNOS. It counts as biochemical. Conditions: 6 compared to 2.
The target of assay [4] is iNOS (Homo sapiens, UniProt P35228). Conditions: read-out: imidazole KD iNOS; used to calculate KS; cited from earlier work.
Assay [5] addresses T1, bsNOS. Conditions: read-out: imidazole KD bsNOS; used to calculate KS; cited from earlier work.
Setting [6] is: KS bsNOS (+H4B), presence of 50 μM H4B.
Setting [7] is: KS bsNOS (−H4B), absence of H4B.

Where two headings read alike, the source gives them in different places.

In general, Kd refers to the constant that tells how readily two partners part at equilibrium.

Chain of rat nNOS (P29476 whole entry, canonical isoform): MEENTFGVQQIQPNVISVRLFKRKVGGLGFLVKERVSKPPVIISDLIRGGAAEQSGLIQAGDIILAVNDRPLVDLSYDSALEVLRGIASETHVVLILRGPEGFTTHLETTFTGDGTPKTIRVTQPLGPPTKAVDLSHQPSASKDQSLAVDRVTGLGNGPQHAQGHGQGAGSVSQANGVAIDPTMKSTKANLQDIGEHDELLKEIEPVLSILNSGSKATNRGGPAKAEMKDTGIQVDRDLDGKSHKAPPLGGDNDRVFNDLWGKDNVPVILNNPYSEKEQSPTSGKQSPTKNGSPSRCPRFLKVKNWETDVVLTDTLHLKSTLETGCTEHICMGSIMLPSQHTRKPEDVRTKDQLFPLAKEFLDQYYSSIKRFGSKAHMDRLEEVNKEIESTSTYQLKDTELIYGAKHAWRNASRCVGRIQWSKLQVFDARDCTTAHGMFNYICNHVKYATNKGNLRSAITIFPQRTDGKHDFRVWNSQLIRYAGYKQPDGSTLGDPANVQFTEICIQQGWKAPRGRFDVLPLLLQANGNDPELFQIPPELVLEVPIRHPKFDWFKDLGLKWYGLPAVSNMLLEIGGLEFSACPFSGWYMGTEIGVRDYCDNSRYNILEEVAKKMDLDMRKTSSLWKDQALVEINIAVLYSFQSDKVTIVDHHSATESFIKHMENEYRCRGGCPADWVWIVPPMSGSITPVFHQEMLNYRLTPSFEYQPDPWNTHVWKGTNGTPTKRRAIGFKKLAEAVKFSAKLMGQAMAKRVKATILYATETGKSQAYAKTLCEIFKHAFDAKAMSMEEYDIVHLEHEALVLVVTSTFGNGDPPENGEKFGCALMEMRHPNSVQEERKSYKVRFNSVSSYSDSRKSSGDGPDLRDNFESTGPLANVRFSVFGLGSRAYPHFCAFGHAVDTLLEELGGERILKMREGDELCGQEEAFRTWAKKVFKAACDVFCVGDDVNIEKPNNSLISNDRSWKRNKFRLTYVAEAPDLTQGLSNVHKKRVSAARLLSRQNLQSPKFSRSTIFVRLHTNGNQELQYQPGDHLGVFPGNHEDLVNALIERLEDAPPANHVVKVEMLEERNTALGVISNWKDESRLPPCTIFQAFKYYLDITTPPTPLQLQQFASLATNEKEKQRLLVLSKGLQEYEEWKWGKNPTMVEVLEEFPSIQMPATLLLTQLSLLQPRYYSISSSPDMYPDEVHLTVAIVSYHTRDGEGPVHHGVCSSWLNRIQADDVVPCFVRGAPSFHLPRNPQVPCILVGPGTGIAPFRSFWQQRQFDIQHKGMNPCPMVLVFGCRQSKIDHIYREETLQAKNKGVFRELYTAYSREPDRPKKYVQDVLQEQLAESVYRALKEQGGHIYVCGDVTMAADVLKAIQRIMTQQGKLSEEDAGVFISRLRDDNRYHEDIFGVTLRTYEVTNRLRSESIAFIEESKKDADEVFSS
Chain of iNOS (P35228 74-504 limits assumed): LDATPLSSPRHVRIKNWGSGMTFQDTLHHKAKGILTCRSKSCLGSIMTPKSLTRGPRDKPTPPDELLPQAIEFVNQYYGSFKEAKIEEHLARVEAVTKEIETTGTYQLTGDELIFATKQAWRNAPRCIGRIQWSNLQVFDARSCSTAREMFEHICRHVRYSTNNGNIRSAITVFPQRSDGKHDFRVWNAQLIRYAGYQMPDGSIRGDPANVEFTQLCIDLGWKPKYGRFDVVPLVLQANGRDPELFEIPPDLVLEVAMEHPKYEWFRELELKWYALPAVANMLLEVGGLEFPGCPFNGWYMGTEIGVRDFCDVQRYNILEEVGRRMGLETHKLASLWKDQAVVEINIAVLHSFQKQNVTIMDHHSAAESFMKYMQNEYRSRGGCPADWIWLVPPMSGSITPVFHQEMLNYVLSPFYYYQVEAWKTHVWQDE

In the case of `NC(=NCCCC(N)C(=O)O)NO` [N-ω-hydroxy-L-arginine (L-NNA), N-ω-hydroxy-L-arginine, reference compound], in assay [1] (setting [6]), the Kd came out at 1.9 ± 0.1 µM.
Take `Cc1cc(N)nc(CCc2cc(N)cc(CCc3cc(C)cc(N)n3)c2)c1` [compound 1]: the “fold difference in binding (KS) to bsNOS in presence vs absence of H4B” value in assay [1] (50 μM H4B vs no H4B) is 2 fold. Also, the figures for the Kd in assay [1] (setting [6]) and in assay [1] (setting [7]) were 1.9 ± 0.1 µM and 0.91 ± 0.08 µM, respectively.
Turning to `Cc1cc(N)nc(CCc2cc(CN)cc(CCc3cc(C)cc(N)n3)c2)c1` [compound 2], the Kd was found to be 47 ± 2 µM in assay [1] (setting [6]) and 15 ± 3 µM in assay [1] (setting [7]). Moreover, the “bacterial growth inhibition (in words)” value in assay [2] (B. subtilis) was “good inhibitor of bacterial growth”.
`Cc1cc(N)nc(CCc2cc(CCCN)cc(CCc3cc(C)cc(N)n3)c2)c1` [compound 3]: the Kd came to 19 ± 1 µM in assay [1] (setting [6]) and 16 ± 1 µM in assay [1] (setting [7]).
`CNc1cc(C)cc(CCc2cc(C#N)cc(CCc3cc(C)cc(N)n3)c2)n1` [compound 4, 3-(2-(6-Amino-4-methylpyridin-2-yl)ethyl)-5-(2-(4-methyl-6-(methylamino)pyridin-2-yl)ethyl)benzonitrile]: the Kd in assay [1] (setting [6]) came out at 19 ± 2 µM; in assay [1] (setting [7]), 12 ± 1 µM.
Consider `Cc1cc(N)nc(CCc2cc(CN)cc(CCc3ccc4cc[nH]c4n3)c2)c1` [compound 6, 6-(3-(2-(1H-Pyrrolo[2,3-b]pyridin-6-yl)ethyl)-5-(aminomethyl)phenethyl)-4-methylpyridin-2-amine], for which the “fold decrease of potency toward nNOS compared to 2” value in assay [3] is on record as above 4 fold. Also, the Kd amounted to 12 ± 4 µM in assay [1] (setting [6]) and 10 ± 2 µM in assay [1] (setting [7]).
On to `c1c[nH]cn1` [imidazole], for which the Kd is 158 µM in assay [4] and 384 µM in assay [5].
In the case of acriflavine [reference compound], the “bacterial growth, % of control” value in assay [2] (ACR alone (800 μM), 30 min) was 23%.

Values taken from paper PMC4306518 (Journal of Medicinal Chemistry, 2014).
